The text below walks through data of ChEMBL document CHEMBL1128507, “Design and synthesis of potent retinoid X receptor selective ligands that induce apoptosis in leukemia cells” (J Med Chem, 1995).

For assay [1], the target named is T1, Retinoic acid receptor RXR-gamma (Mus musculus, UniProt P28705).
T1 sequence (P28705 whole entry): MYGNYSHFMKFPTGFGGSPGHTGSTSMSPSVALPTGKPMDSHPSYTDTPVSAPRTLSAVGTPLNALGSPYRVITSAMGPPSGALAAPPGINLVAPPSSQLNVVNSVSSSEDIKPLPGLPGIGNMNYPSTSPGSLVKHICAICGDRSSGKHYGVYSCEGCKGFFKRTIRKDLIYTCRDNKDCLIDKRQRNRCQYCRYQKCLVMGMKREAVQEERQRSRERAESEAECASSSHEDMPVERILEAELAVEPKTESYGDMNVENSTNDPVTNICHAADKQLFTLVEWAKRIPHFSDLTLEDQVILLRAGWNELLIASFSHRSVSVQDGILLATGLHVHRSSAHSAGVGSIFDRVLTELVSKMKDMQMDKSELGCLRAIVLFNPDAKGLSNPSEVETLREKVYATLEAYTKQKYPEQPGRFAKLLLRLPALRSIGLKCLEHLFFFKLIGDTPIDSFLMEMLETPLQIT
Put plainly: Binding affinity to Retinoic acid receptor RXR-gamma was evaluated in a competitive binding assay. Summed up: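 Receptor from baculovirus. Competition binding used [3H]-9-cis-RA as the radioligand for RXRs. Kd was calculated with the Cheng-Prussof equation. Values are mean ± SEM of about three experiments, or a single experiment in triplicate.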

Assay [2] deals with T1, Retinoic acid receptor RXR-gamma. Put plainly: Ability to activate gene expression at Retinoic acid receptor RXR-gamma was evaluated in a cotransfection assay. The essentials:
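CV-1 cells cotransfected with the RXR-gamma receptor, using an automated 96-well format. Values are either one experiment in triplicate or the mean ± SEM of at least two experiments, each in triplicate.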

Assay [3] deals with T2, Retinoic acid receptor RXR-alpha (Homo sapiens, UniProt P19793).
T2 sequence (P19793 whole entry): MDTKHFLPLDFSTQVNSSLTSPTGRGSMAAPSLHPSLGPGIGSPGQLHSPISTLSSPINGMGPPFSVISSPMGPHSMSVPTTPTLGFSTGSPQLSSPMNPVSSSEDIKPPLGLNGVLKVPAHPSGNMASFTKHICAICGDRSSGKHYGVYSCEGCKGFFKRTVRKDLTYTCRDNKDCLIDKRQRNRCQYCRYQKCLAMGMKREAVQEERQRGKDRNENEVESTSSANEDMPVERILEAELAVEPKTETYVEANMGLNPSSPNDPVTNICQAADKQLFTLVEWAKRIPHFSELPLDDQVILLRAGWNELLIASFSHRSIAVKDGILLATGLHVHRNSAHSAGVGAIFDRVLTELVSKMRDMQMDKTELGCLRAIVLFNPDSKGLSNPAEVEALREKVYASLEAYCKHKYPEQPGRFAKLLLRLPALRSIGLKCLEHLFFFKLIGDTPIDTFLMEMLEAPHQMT
Put plainly: Ability to bind directly to Retinoic acid receptor RXR-alpha was evaluated in a competitive binding assay.

The target of assay [4] is T2, Retinoic acid receptor RXR-alpha. Nature of the assay: Ability to activate gene expression at Retinoic acid receptor RXR-alpha was evaluated in a cotransfection assay.
Assay [5] deals with T3, Retinoic acid receptor RXR-beta (Mus musculus, UniProt P28704).
T3 sequence (P28704 whole entry): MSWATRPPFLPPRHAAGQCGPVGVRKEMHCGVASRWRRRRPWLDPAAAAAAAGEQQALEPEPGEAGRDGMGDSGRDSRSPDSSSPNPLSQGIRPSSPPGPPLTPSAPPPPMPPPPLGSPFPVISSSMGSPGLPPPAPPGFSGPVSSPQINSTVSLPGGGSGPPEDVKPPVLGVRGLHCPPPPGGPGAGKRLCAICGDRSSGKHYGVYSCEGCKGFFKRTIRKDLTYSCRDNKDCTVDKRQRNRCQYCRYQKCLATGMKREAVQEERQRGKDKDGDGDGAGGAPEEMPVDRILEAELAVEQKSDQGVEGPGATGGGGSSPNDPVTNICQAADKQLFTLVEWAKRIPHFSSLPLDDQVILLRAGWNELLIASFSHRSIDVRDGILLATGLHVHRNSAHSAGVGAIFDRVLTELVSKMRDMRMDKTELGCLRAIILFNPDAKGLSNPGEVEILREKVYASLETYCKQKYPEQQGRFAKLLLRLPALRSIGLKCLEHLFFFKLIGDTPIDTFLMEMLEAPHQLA
Put plainly: Binding affinity to Retinoic acid receptor RXR-beta was determined in a competitive binding assay.

The target in assay [6] is T3, Retinoic acid receptor RXR-beta. Nature of the assay: Ability to activate gene expression at Retinoic acid receptor RXR-beta was evaluated in a cotransfection assay.

In general, Kd refers to the equilibrium constant for the complex coming apart. Read a high Kd as lower affinity. Broadly, the EC50 is the midpoint of the concentration-response curve. Lower therefore signals an effect from little substance. Consider `C=C(c1ccc(C(=O)O)cc1)c1cc2c(cc1C)CCCC2(C)C`, for which the Kd in assay [1], in assay [3] and in assay [5] was more than 1000 nM throughout. For the same molecule, the EC50 in assay [2] stood at 2600 nM; in assay [4], 2400 nM; in assay [6], 2400 nM.
`C=C(c1ccc(C(=O)O)cc1)c1cc2c(cc1C)C(C)(C)CCC2`: the Kd is 1740 nM in assay [1], 1160 nM in assay [3] and 853 nM in assay [5]. In addition, the EC50 in assay [2] was 600 nM; in assay [4], 1200 nM; in assay [6] it was 770 nM.
For `Cc1cc2c(cc1C1(c3ccc(C(=O)O)cc3)CO1)C(C)(C)CCC2(C)C` (configuration not stated), the Kd is 547 nM in assay [1], 670 nM in assay [3] and 190 nM in assay [5]. The EC50 in assay [2] is 47 nM; in assay [4], 51 nM; in assay [6], 67 nM.
With `Cc1cc2c(cc1C(C)c1ccc(C(=O)O)cc1)C(C)(C)CCC2(C)C` (configuration not stated), the Kd was found to be 200 nM in assay [1], 110 nM in assay [3] and 150 nM in assay [5]. In addition, the EC50 in assay [2] was 340 nM; in assay [4] it was 470 nM; in assay [6], 310 nM.
For the molecule `Cc1cc2c(cc1Oc1ccc(C(=O)O)cc1)C(C)(C)CCC2(C)C`, the figures for the Kd in assay [1], in assay [3] and in assay [5] were 450 nM, 520 nM and 770 nM, respectively. The EC50 worked out at 430 nM in assay [2], 1000 nM in assay [4] and 1900 nM in assay [6].
With `Cc1cc2c(cc1C(C)(C)c1ccc(C(=O)O)cc1)C(C)(C)CCC2(C)C`, the equilibrium dissociation constant (Kd) in assay [1], in assay [3] and in assay [5] was more than 1000 nM throughout. Further, the values for the EC50 in assay [2], in assay [4] and in assay [6] were 650 nM, 650 nM and 1900 nM, respectively.
Take `Cc1cc2c(cc1Cc1ccc(C(=O)O)cc1)C(C)(C)CCC2(C)C`: the Kd in assay [1], in assay [3] and in assay [5] was more than 1000 nM in each case. The EC50 in assay [2] was 440 nM; in assay [4], 460 nM; in assay [6], 1200 nM.
Take `C=C(c1ccc(C(=O)O)cc1)c1cc2c(cc1C)C(C)(C)C(C)C2(C)C` (configuration not stated): the results for the Kd in assay [1], in assay [3] and in assay [5] were 283 nM, 176 nM and 291 nM, respectively. In addition, the 50% effective concentration (EC50) in assay [2] turned out to be 500 nM; in assay [4], 300 nM; in assay [6], 280 nM.
As to `Cc1cc2c(cc1C1(c3ccc(C(=O)O)cc3)CC1)C(C)(C)CCC2(C)C`, the equilibrium dissociation constant (Kd) in assay [1] came to 25 nM; in assay [3] it was 46 nM; in assay [5], 70 nM. The EC50 in assay [2] is 17 nM; in assay [4] it was 26 nM; in assay [6], 22 nM.
With `CC(C)=C(c1ccc(C(=O)O)cc1)c1cc2c(cc1C)C(C)(C)CCC2(C)C`, the Kd in assay [1] amounted to 150 nM; in assay [3], 50 nM; in assay [5] it was 160 nM. The concentration for a half-maximal effect (EC50) was 240 nM in assay [2], 300 nM in assay [4] and 130 nM in assay [6].
As for `Cc1cc2c(cc1C(=O)c1cccc(C(=O)O)c1)C(C)(C)CCC2(C)C`, the Kd in assay [1], in assay [3] and in assay [5] was more than 1000 nM in each case. Also, the EC50 in assay [2], in assay [4] and in assay [6] was more than 10000 nM each time.
`Cc1cc2c(cc1C(=O)c1ccccc1C(=O)O)C(C)(C)CCC2(C)C`: the Kd in assay [1], in assay [3] and in assay [5] was more than 1000 nM each time. For the same molecule, the 50% effective concentration (EC50) in assay [2], in assay [4] and in assay [6] was more than 10000 nM in each case.
